Calls of active or inactive are those of the source. The calls are words filed in the database; no cut-off is given here. Where only a bound is given, the exact number is not on record here.

The nature of assay [1]: In vitro antagonism at Alpha-2 adrenergic receptor in rat or mouse vas deferens relative to RX781094. The class given is functional. The method in brief:
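Prostatic half of vas deferens from male Sprague–Dawley rats (200–250 g; Krebs, 30 °C, 95% O2/5% CO2, 0.1 Hz, 3-ms, 40 V) or from mice (magnesium-free Krebs, 100–140 V). Tension 0.5 g; isometric twitch recording. […] The concentration giving 50% reversal of the inhibition was compared with standard 5 in the same tissue.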

For assay [2], the target named is T1, Adrenergic receptor alpha-1 (Rattus norvegicus) (UniProt P15823+P23944+P43140). The assay is described as follows: In vitro postsynaptic agonist potency at alpha-1 adrenergic receptor in rat anococcygeus muscle relative to phenylephrine; IA means inactive. Format: functional, tissue-based. The method, boiled down:
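Rat anococcygeus muscle (male Sprague–Dawley rats, 200–250 g) suspended at 0.5 g initial tension in a 50-mL organ bath. […] Standard dose-response curves were run before and after the analogue's curve.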

In assay [3] the target is T1, Adrenergic receptor alpha-1 (Rattus norvegicus). Description: Ratio of presynaptic antagonist potency to postsynaptic antagonist potency. Format: functional.
The target is the same in assay [4]. Description: In vitro postsynaptic antagonist potency at alpha-1 adrenergic receptor in rat anococcygeus relative to compound 5 (RX781094). Format: functional.
Assay [5] addresses T2, Adrenergic receptor alpha-2 (Rattus norvegicus) (UniProt P22086+P19328+P22909). Description: In vitro presynaptic agonist potency at alpha-2 adrenergic receptor in rat or mouse vas deferens relative to clonidine; IA means inactive. The class given is functional, tissue-based. The method in brief:
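Field-stimulated rat or mouse vas deferens (Krebs, 30 °C, 95% O2/5% CO2, 3-ms pulses at 0.1 Hz) with isometric twitch recording. […] Standard dose-response curves were run before and after the analogue's curve.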

For assay [6], the target named is T1, Adrenergic receptor alpha-1 (Rattus norvegicus). The assay is described as follows: In vitro postsynaptic agonist potency at alpha-1 adrenergic receptor in rat anococcygeus muscle relative to phenylephrine. The class given is functional, tissue-based.
For assay [7] the target is unchanged. The assay is described as follows: In vitro postsynaptic antagonist potency at alpha-1 adrenergic receptor in rat anococcygeus relative to compound 5 (RX781094); IA means compound is inactive. The class given is functional.
Assay [8] has as its system Alpha-2 adrenergic receptor (Rattus norvegicus). Description: In vitro presynaptic agonist potency at alpha-2 adrenergic receptor in rat or mouse vas deferens relative to clonidine; Inactive.
The target in assay [9] is T2, Adrenergic receptor alpha-2 (Rattus norvegicus). Description: In vitro presynaptic antagonist potency at alpha-2 adrenergic receptor in rat or mouse vas deferens relative to compound 5 (RX781094). Format: functional, tissue-based. The method in brief: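 Prostatic halves of rat vas deferens (male Sprague–Dawley rats, 200–250 g; Krebs, 30 °C, 95% O2/5% CO2; 3-ms, 40 V, 0.1 Hz field pulses) or mouse vas deferens (Mg-free Krebs, 30 °C; 3-ms pulses, 0.1 Hz, 100–140 V) were used, with isometric twitch recording. […] The concentration giving 50% reversal was compared with the RX781094 standard in the same tissue.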

The target of assay [10] is T1, Adrenergic receptor alpha-1 (Rattus norvegicus). The assay is described as follows: In vitro postsynaptic antagonist potency at alpha-1 adrenergic receptor in rat anococcygeus relative to compound 5 (RX781094); AG means compound is agonist. Conditions: filed as agonist. The class given is functional.
In assay [11] the target is T2, Adrenergic receptor alpha-2 (Rattus norvegicus). The assay is described as follows: In vitro presynaptic agonist potency at alpha-2 adrenergic receptor in rat or mouse vas deferens relative to clonidine. The class given is functional, tissue-based. The method, boiled down: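 Field-stimulated rat or mouse vas deferens under 0.5 g tension, at 0.1 Hz with 3-ms pulses, 30 °C, gassed with 95% O2/5% CO2. Contractions were recorded isometrically. Standard dose-response curves were run before and after each analogue curve. Potency was expressed relative to the standard in the same experiment.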

For `O=[N+]([O-])c1cccc2c1OC(C1=NCCN1)CO2` (stereo unspecified), the results for the Antagonist potency in assay [1] and in assay [4] were 0.02 and 0.09, respectively. For the same molecule, the Agonist potency entry in assay [2] and in assay [5] was “inactive” each time. Also, the Selectivity in assay [3] was found to be 0.22.

In [6], `Brc1ccc2c(c1)OCC(C1=NCCN1)O2` (stereo unspecified) yielded an Agonist potency of 0.05. Moreover, the Antagonist potency in assay [1] was determined as 0.01. Moreover, in [7], the Antagonist potency entry was “inactive”. Further, in assay [8], the Agonist potency result was “inactive”.

`Clc1ccc2c(c1)OCC(C1=NCCN1)O2` (stereo unspecified): the Agonist potency in assay [6] came to 0.005. The Antagonist potency in assay [1] worked out at 0.01; in assay [4], 1. Further, the Selectivity in [3] worked out at 0.01. Also, the Agonist potency result in assay [8] is “inactive”.

As to `c1ccc2c(c1)OCC(C1=NCCCN1)O2` (stereo unspecified), the Agonist potency entry in assay [2] and in assay [5] was “inactive” in each case. The Selectivity in assay [3] came to 0.1. Further, the Antagonist potency is 0.1 in assay [4] and 0.01 in [9].

Turning to `c1ccc2c(c1)OCC(CC1=NCCN1)O2` (stereo unspecified), the Agonist potency result in assay [2] and in [5] was “inactive” each time. Further, the Selectivity in assay [3] amounted to 0.33. The values for the Antagonist potency in assay [4] and in [9] were 0.14 and 0.045, respectively.

Consider `CN1CCN=C1C1COc2ccccc2O1` (stereo unspecified), for which the Agonist potency entry in assay [2] and in assay [5] was “inactive” each time. For the same molecule, the Selectivity in assay [3] is 0.003. The Antagonist potency amounted to 0.1 in assay [4] and 0.0003 in [9].

As to `N/C(=N\CCCO)C1COc2ccccc2O1` (stereo unspecified), the Agonist potency entry in [2] and in assay [5] was “inactive” each time. The Antagonist potency is 0.024 in assay [4] and under 0.001 in assay [9].

Take `COc1cccc2c1OCC(C1=NCCN1)O2` (stereo unspecified): the Agonist potency in assay [6] stood at 5. The Antagonist potency in assay [1] was determined as 0.001. The Antagonist potency entry in [7] is “inactive”. Moreover, in assay [5], the Agonist potency entry is “inactive”.

With `CC1(C)CN=C(C2COc3ccccc3O2)N1` (stereo unspecified), the Agonist potency entry in assay [2] and in [5] was “inactive” each time. The Selectivity in assay [3] was 0.01. Moreover, the results for the Antagonist potency in [4] and in assay [9] were 0.01 and 0.0001, respectively.

Turning to `Nc1noc(CC2COc3ccccc3O2)n1` (stereo unspecified), the Agonist potency result in assay [2] and in assay [5] was “inactive” each time. The results for the Antagonist potency in assay [4] and in assay [9] were under 0.023 and under 0.0003, respectively.

Consider `CC(C)(C)c1ccc2c(c1)OCC(C1=NCCN1)O2` (stereo unspecified), for which the Agonist potency result in [2] and in assay [5] was “inactive” in each case. In addition, the Selectivity in assay [3] was 0.1. The Antagonist potency amounted to 0.1 in assay [4] and 0.01 in assay [9].

For the molecule `c1ccc2c(c1)OCC(c1ncc[nH]1)O2` (stereo unspecified), the Agonist potency entry in assay [2] and in assay [5] was “inactive” in each case. Also, the Selectivity in assay [3] was 0.1. Besides, the Antagonist potency in [4] was 0.01; in [9], 0.001.

`O=[N+]([O-])c1ccc2c(c1)OCC(C1=NCCN1)O2` (stereo unspecified): the Antagonist potency was under 0.0003 in [1] and under 0.02 in assay [4]. The Agonist potency result in assay [2] and in assay [5] was “inactive” in each case.

As to `N=C(C1COc2ccccc2O1)N1CCCCC1` (stereo unspecified), the Agonist potency result in [2] and in assay [5] was “inactive” in each case. For the same molecule, the Selectivity in assay [3] turned out to be 0.01. Also, the Antagonist potency stood at 0.01 in assay [4] and 0.0001 in assay [9].

Consider `Cc1cccc2c1OC(C1=NCCN1)CO2` (stereo unspecified), for which the figures for the Antagonist potency entry in assay [10] and in assay [9] were “Agonist” and 0.5, respectively. The Agonist potency in [6] worked out at 2.1; in [11], 0.01.

As to `CC1CN=C(C2COc3ccccc3O2)N1` (stereo unspecified), the Agonist potency result in assay [2] and in [5] was “inactive” in each case. In assay [3], the Selectivity turned out to be 0.003. In addition, the values for the Antagonist potency in assay [4] and in assay [9] were 1 and 0.003, respectively.

On to `c1ccc2c(c1)OCC(Cn1ccnc1)O2` (stereo unspecified), for which the Agonist potency entry in [2] and in assay [5] was “inactive” in each case. The Antagonist potency in assay [4] was under 0.023; in [9], 0.013.

Regarding `Oc1cccc2c1OC(C1=NCCN1)CO2` (stereo unspecified), the results for the Antagonist potency in [1] and in [4] were 0.04 and 0.2, respectively. Further, the Agonist potency entry in assay [2] and in assay [5] was “inactive” throughout. In addition, the Selectivity in assay [3] is 0.2.

As for `N=C(N)C1COc2ccccc2O1` (stereo unspecified), the Agonist potency in [6] turned out to be 0.05. Further, the Antagonist potency in [9] was 0.01. Also, the Agonist potency result in assay [5] is “inactive”.

Regarding `Oc1ccc2c(c1)OC(C1=NCCN1)CO2` (stereo unspecified), the values for the Antagonist potency result in [10] and in [1] were “Agonist” and 0.036, respectively. Moreover, the Agonist potency worked out at 1.1 in assay [6] and 0.15 in [11].

As to `c1ccc2c(c1)OCC(Cc1ncc[nH]1)O2` (stereo unspecified), the Agonist potency result in [2] and in [5] was “inactive” in each case. In addition, in assay [3], the Selectivity was found to be 0.016. In addition, the Antagonist potency in assay [4] is 0.25; in [9], 0.004.

Regarding `Fc1ccc2c(c1)OCC(C1=NCCN1)O2` (stereo unspecified), the Antagonist potency in [1] stood at 0.01; in assay [4] it was 0.1. The Agonist potency result in assay [2] and in assay [8] was “inactive” throughout. Further, in assay [3], the Selectivity worked out at 0.1.

Regarding `c1ccc2cc3c(cc2c1)OCC(C1=NCCN1)O3` (stereo unspecified), the Agonist potency result in assay [2] and in assay [5] was “inactive” in each case. The Selectivity in [3] is 0.1. In addition, the Antagonist potency was found to be 0.01 in [4] and 0.001 in assay [9].

For the molecule `COc1cccc(OC)c1OCC/N=C(\N)C1COc2ccccc2O1` (stereo unspecified), the Agonist potency entry in assay [2] is “inactive”. Moreover, in assay [3], the Selectivity stood at 0.01. The same molecule came in with an Agonist potency in assay [11] of 0.0001. In addition, the Antagonist potency stood at 0.1 in [4] and 0.001 in assay [9].

Take `Cc1cc2c(cc1C)OC(C1=NCCN1)CO2` (stereo unspecified): the Antagonist potency was 0.06 in assay [1] and 0.64 in [4]. Moreover, the Agonist potency entry in assay [2] and in [8] was “inactive” each time. In assay [3], the Selectivity was 0.1.

Turning to `COc1ccc2c(c1)OC(C1=NCCN1)CO2` (stereo unspecified), the Antagonist potency in [1] came out at 0.02; in assay [4] it was 0.225. The Agonist potency result in [2] and in [5] was “inactive” throughout. The Selectivity in assay [3] came to 0.09.

Consider `Clc1cc2c(cc1Cl)OC(C1=NCCN1)CO2` (stereo unspecified), for which the Agonist potency entry in assay [2] and in assay [8] was “inactive” each time. Also, the Selectivity in [3] is 0.01. For the same molecule, the Antagonist potency in [4] was 0.3; in assay [9], 0.003.

Consider `CCCC/N=C(\NCCCC)C1COc2ccccc2O1` (stereo unspecified), for which the Agonist potency entry in [2] and in [5] was “inactive” in each case. For the same molecule, the Selectivity in assay [3] is 0.01. The Antagonist potency in [4] is 0.1; in [9], 0.001.

In turn, `COc1ccc2c(c1)OCC(C1=NCCN1)O2` (stereo unspecified) had an Agonist potency in [6] of 0.005. In addition, the Antagonist potency in [1] was 0.006. In addition, in assay [5], the Agonist potency result was “inactive”.

On to `Clc1ccc(Cl)c2c1OCC(C1=NCCN1)O2` (stereo unspecified), for which the Antagonist potency entry in assay [10] was “Agonist”; in assay [9], 0.26. The Agonist potency stood at 0.55 in assay [6] and 0.02 in assay [11].

Consider `c1ccc2c(c1)OCC(c1nc3ccccc3[nH]1)O2` (stereo unspecified), for which the Agonist potency entry in assay [2] and in assay [5] was “inactive” throughout. The Antagonist potency in assay [4] is under 0.02; in assay [9] it was 0.0003.

Regarding `N=C(NCCc1ccccc1)C1COc2ccccc2O1` (stereo unspecified), the Agonist potency result in [2] and in assay [5] was “inactive” in each case. Further, in assay [3], the Selectivity came to 0.01. Moreover, the figures for the Antagonist potency in assay [4] and in assay [9] were 0.03 and 0.0003, respectively.

Consider `COc1cccc2c1OC(C1=NCCN1)CO2` (stereo unspecified), for which the figures for the Antagonist potency in assay [1] and in assay [4] were 0.12 and 0.9, respectively. The Agonist potency entry in assay [2] and in assay [5] was “inactive” in each case. In addition, the Selectivity in assay [3] turned out to be 0.14.

The values above are taken from ChEMBL document CHEMBL1122229, “alpha-adrenoreceptor reagents. 1. Synthesis of some 1,4-benzodioxans as selective presynaptic alpha 2-adrenoreceptor antagonists and potential antidepressants” (J Med Chem, 1983).
